Laboratory results reported in ChEMBL document CHEMBL1126922, “Synthesis of 2,4-disubstituted thiazoles and selenazoles as potential antitumor and antifilarial agents: 1. Methyl 4-(isothiocyanatomethyl)thiazole-2-carbamates, -selenazole-2- carbamates, and related derivatives” (J Med Chem, 1993).

Key:
L1210 [1] = assay: Growth rate measured as ratio of population doubling time of control cells to that of treated L1210 cells at 100 uM; format: functional, Mus musculus
Outline: (§1)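 L1210 cells were grown in static suspension at 38 °C in Fischer's medium with 10% heat-inactivated horse serum, with test compound present continuously for 3 days. Growth rate is the treated/control slope of semilog cell number versus time, calculated as control doubling time ÷ treated doubling time. If growth slowed during the run, the final rate at day 3 was used.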

L1210 [2] = assay: Effect on protein synthesis in L1210 measured by inhibition of incorporation of [3H]leucine into acid insoluble material after 6 hours expressed as percent of control; format: functional, Mus musculus; set-up: scale not given: the % may be the effect or the level left
Outline: (§2)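 100 μM compound and L-[3,4,5-3H]leucine (143 Ci/mmol, 1 μCi/mL) were added together to L1210 cells ((1-1.5) × 10^5 cells/mL) for a 1 h pulse, started at 0 h or 6 h after compound. Duplicate samples were chilled in ice-cold Puck's Saline G, washed, and precipitated with BSA plus 8% perchloric acid on ice for 30 min. The pellet was hydrolysed in 1 N NaOH at 37 °C and counted; results are % of control.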

L1210 [3] = assay: In vitro inhibitory concentration of compound against leukemia L1210 cells; format: functional, cell-based; details: Mus musculus
Outline: (§3)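 L1210 murine leukemia cells kept in static suspension culture at 38 °C in Fischer's medium with 10% heat-inactivated horse serum. Growth measured over 3 days with the compound present continuously at various concentrations. Growth rate = control doubling time / treated doubling time, using the final rate if growth slowed. IC50 = concentration that cuts growth rate to 50% of control.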

L1210 [4] = assay: Effect on DNA synthesis in L1210 measured by inhibition of incorporation of [3H]dThd into acid insoluble material after 0 hours expressed as percent of control; format: functional, Mus musculus; set-up: scale not given: the % may be the effect or the level left
Outline: (§4)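 L1210 cells given 100 μM compound together with [methyl-3H]dThd (20 Ci/mmol, 1 μCi/mL) or [5-3H]Urd (28.5 Ci/mmol, 1 μCi/mL). Label pulse lasted 1 h, started either at compound addition (0 h) or 6 h later. 3H in the acid-insoluble fraction was counted by liquid scintillation. Values are % of control, mean of two determinations in separate experiments, with range.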

L1210 [5] = assay: Effect on RNA synthesis in L1210 measured by inhibition of incorporation of [3H]uridine into acid insoluble material after 0 hours expressed as percent of control; format: functional, Mus musculus; set-up: scale not given: the % may be the effect or the level left; outline: as §4
L1210 [6] = assay: Effect on protein synthesis in L1210 measured by inhibition of incorporation of [3H]leucine into acid insoluble material after 0 hours expressed as percent of control; format: functional, Mus musculus; set-up: scale not given: the % may be the effect or the level left; outline: as §2
L1210 [7] = assay: Effect on RNA synthesis in L1210 measured by inhibition of incorporation of [3H]uridine into acid insoluble material after 6 hours expressed as percent of control; format: functional, Mus musculus; set-up: scale not given: the % may be the effect or the level left; outline: as §4
L1210 [8] = assay: Effect on DNA synthesis in L1210 measured by inhibition of incorporation of [3H]dThd into acid insoluble material after 6 hours expressed as percent of control; format: functional, Mus musculus; set-up: scale not given: the % may be the effect or the level left; outline: as §4
L1210 [9] = assay: Growth rate in leukemia L1210 cells at 100 uM; format: functional, Mus musculus; outline: as §1
L1210 [10] = assay: Growth rate measured as ratio of population doubling time of control cells to that of treated L1210 cells at 10 uM
L1210 [11] = assay: In vitro inhibitory concentration of compound against leukemia L1210 cells; No significant inhibition; format: functional, cell-based, Mus musculus; outline: as §3

SMILES | GR (L1210 [1]) | IC50 (L1210 [3]) | further results
COC(=O)Nc1nc(CCl)c[se]1 | 103% |  | 
COC(=O)Nc1nc(CCCl)cs1 | 92% |  | 
COC(=O)Nc1nc(CN=C=S)cs1 | 0% | 3.2 µM | Effect (L1210 [2]): 48%; Effect (L1210 [4]): 88%; Effect (L1210 [5]): 74%; Effect (L1210 [6]): 58%; Effect (L1210 [7]): 67%; Effect (L1210 [8]): 56%
CCOC(=O)Cc1csc(NC(=O)OC)n1 | 104% |  | 
COC(=O)Nc1nc(CCN=C=S)cs1 | 0% | 26 µM | 
COC(=O)Nc1nc(CCO)cs1 |  |  | GR control (L1210 [9]): 102%
COC(=O)Nc1nc(CN=C=[Se])cs1 | 0% | 7.6 µM | 
COC(=O)Nc1nc(CN=C=S)c[se]1 | 31% | 22 µM | 
COC(=O)Nc1nc(CCI)cs1 |  |  | GR (L1210 [10]): 92%
COC(=O)Nc1nc(CCl)cs1 | 96% |  | IC50 (L1210 [11]): Not Active
